Key:
[1] = Displacement of Ethidium bromide from G5C5 (5'-AAAGGGGG-CCCCCTTT-3') DNA (unknown origin)/EtBr complex assessed as decrease in initial absorbance of DNA by crystal violet staining based analysis
DNA [2] = assay: Displacement of Ethidium bromide from (AT)5 (5'-GGGATATA-TATATCCC-3') DNA (unknown origin)/EtBr complex assessed as decrease in initial absorbance of DNA by crystal violet staining based analysis; assay type: nucleic-acid assay
[3] = Binding affinity to DDD hairpin DNA (unknown origin) assessed as binding constant at 100 uM by ITC analysis
Summary of the method: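 Isothermal titration calorimetry of DDD hairpin (10 μM in cell) titrated with ligand (100 μM in syringe), 10 mM Tris-HCl pH 7.0, 30 °C; 25 injections of 10 μL. Heats of dilution subtracted; single-site binding model fitted; K averaged from triplicate experiments.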

Calf thymus DNA = assay: Binding affinity to calf thymus DNA assessed as change in melting temperature by UV thermal denaturation assay; assay type: nucleic-acid assay; conditions: Bos taurus
Summary of the method: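 CT DNA in 10 mM Tris-HCl pH 7.0 at a DNA:ligand ratio of 30:1, in 1 cm quartz cuvettes. Absorbance read every 2 °C from 25 to 95 °C, heating at 1 °C/min. Tm taken from first-derivative plots.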

DNA [4] = assay: Displacement of Ethidium bromide from A5T5 (5'-GGGAAAAATTTTTCCCCC-3') DNA (unknown origin)/EtBr complex assessed as decrease in initial absorbance of DNA by crystal violet staining based analysis; assay type: nucleic-acid assay
AT rich DNA = assay: Displacement of Ethidium bromide from AT3 (5'-ATATAT-3') hairpin DNA (unknown origin)/EtBr complex assessed as decrease in initial absorbance of DNA by crystal violet staining based analysis; assay type: nucleic-acid assay
[5] = Displacement of Ethidium bromide from DDD (5-CGAATT-3') hairpin DNA (unknown origin)/EtBr complex assessed as decrease in initial absorbance of DNA by crystal violet staining based analysis
[6] = Displacement of Ethidium bromide from NFAT1 (5-GAAAAA-3') hairpin DNA (unknown origin)/EtBr complex assessed as decrease in initial absorbance of DNA by crystal violet staining based analysis
[7] = Displacement of Ethidium bromide from cMyc (5'-CACGTG-3') hairpin DNA (unknown origin)/EtBr complex assessed as decrease in initial absorbance of DNA by crystal violet staining based analysis
[8] = Displacement of Ethidium bromide from STAT6 (5'-TCCTAG-3') hairpin DNA (unknown origin)/EtBr complex assessed as decrease in initial absorbance of DNA by crystal violet staining based analysis
[9] = Displacement of Ethidium bromide from G6 (5'-GGGGGG-3') hairpin DNA (unknown origin)/EtBr complex assessed as decrease in initial absorbance of DNA by crystal violet staining based analysis

Structure (SMILES) | C50 [1] [µM] | C50 (DNA [2]) [µM] | K [3] | ΔTm (Calf thymus DNA) [°C] | C50 (DNA [4]) [µM] | C50 (AT rich DNA) [µM] | C50 [5] [µM] | C50 [6] [µM] | C50 [7] [µM] | C50 [8] [µM] | C50 [9] [µM]
CN(C)c1ccc(C(=C2C=CC(=[N+](C)C)C(c3ccccc3)=C2)c2ccc(N(C)C)c(-c3ccccc3)c2)cc1-c1ccccc1 | 3.36 | 2.71 | 48.7 10^5/M | 2.2 | 3.13 | – | – | – | – | – | –
CC1=CC(=[N+](C)C)C=CC1=C(c1ccc(N(C)C)cc1C)c1ccc(N(C)C)cc1C | 7.21 | 2.3 | 1.2 10^5/M | 2.6 | 2.4 | – | – | – | – | – | –
CN(C)c1ccc(C(=C2C=CC(=[N+](C)C)C=C2)c2ccc3cc(N(C)C)ccc3c2)cc1 | 0.88 | 0.32 | 3.1 10^5/M | 4.6 | 0.52 | – | – | – | – | – | –
CN(C)c1ccc(C(=C2C=CC(=[N+](C)C)C=C2)c2ccc(N(C)C)c(-c3ccccc3)c2)cc1-c1ccccc1 | 2.09 | 1.81 | 0.3 10^5/M | 1.6 | 1.83 | – | – | – | – | – | –
CN(C)c1ccc(C(=C2C=CC(=[N+](C)C)C=C2)c2ccc(C#Cc3cc4c(cc3C#Cc3ccc(C(=C5C=CC(=[N+](C)C)C=C5)c5ccc(N(C)C)cc5)cc3)OCO4)cc2)cc1 | – | – | 0.5 10^5/M | 2.6 | – | 1.52 | 1.27 | 2.22 | 1.95 | 1.91 | 1.32

— ChEMBL document CHEMBL5365533, “DNA major versus minor groove occupancy of monomeric and dimeric crystal violet derivatives. Toward structural correlations” (Bioorg Med Chem, 2023)
